Among the data in ChEMBL document CHEMBL1781975, “Synthesis, crystal structure and antimicrobial activity of deoxybenzoin derivatives from genistein” (2008) are MIC values, retold here.

≈ marks a conversion by molar mass, not a printed value. Calls of active or inactive are those of the source. No cut-off for these calls is given here. Where only a bound is given, the exact number is not on record here.

One experiment relates to Escherichia coli. Nature of the experiment: Antibacterial activity against Escherichia coli after 24 hrs by MTT assay. The experiment is classed as functional. A digest of the protocol:
(§1)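 Broth microdilution MIC in Mueller-Hinton medium, compounds from a 50 mg/ml DMSO stock serially diluted in the wells. Inoculum approx. 10⁵ cfu/ml, incubated 37 °C for 24 h. MIC read visually. PBS (pH 7.4) with 2 mg/ml MTT then added, 12 h further incubation at room temperature, OD at 550 nm.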
(Formazan colour is commonly taken as a measure of viable cells.)

The next experiment has as its system Candida albicans. Nature of the experiment: Antifungal activity against Candida albicans after 48 hrs by MTT assay. The class given is functional, organism-based. The essentials:
(§2)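 Fungi tested by microdilution in RPMI-1640 buffered with 0.165 mol/L MOPS to pH 7.0. Compounds from a 50 mg/ml DMSO stock serially diluted. Inoculum approx. 10⁵ cfu/ml, 37 °C for 48 h. MIC scored visually, then MTT (2 mg/ml in PBS) added, 12 h at room temperature, absorbance 550 nm.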

The test system of the next experiment is Pseudomonas fluorescens. Nature of the experiment: Antibacterial activity against Pseudomonas fluorescens after 24 hrs by MTT assay. The class given is functional. The essentials:
as §1

A further experiment concerns Staphylococcus aureus. Nature of the experiment: Antibacterial activity against Staphylococcus aureus after 24 hrs by MTT assay. The experiment is classed as functional. The essentials:
as §1

For another experiment, the system named is Bacillus subtilis. Nature of the experiment: Antibacterial activity against Bacillus subtilis after 24 hrs by MTT assay. The class given is functional. A digest of the protocol: as §1
Another experiment has as its system Trichophyton rubrum. Nature of the experiment: Antifungal activity against Trichophyton rubrum after 48 hrs by MTT assay. The class given is functional, organism-based. A digest of the protocol:
as §2

For the next experiment, the system named is Aspergillus niger. As to the kind of experiment: Antifungal activity against Aspergillus niger after 48 hrs by MTT assay. The experiment is classed as functional, organism-based. A digest of the protocol: as §2

The MIC is the lowest concentration that inhibits growth of the organism. As to `O=C(Cc1ccc(OCCCBr)cc1)c1c(O)cc(OCCCBr)cc1OCCCBr`, the MIC was 25 µg/mL (≈ 40.1 µM) against Escherichia coli, over 50 µg/mL against Pseudomonas fluorescens, over 50 µg/mL against Staphylococcus aureus and 25 µg/mL (≈ 40.1 µM) against Bacillus subtilis. The MIC entry in the experiment with Candida albicans, in the experiment on Trichophyton rubrum and in the experiment with Aspergillus niger was “inactive” each time.

In the case of `CC1(C)S[C@@H]2[C@H](NC(=O)Cc3ccccc3)C(=O)N2[C@H]1C(=O)O` [PENICILLIN G], the minimal inhibitory concentration (MIC) in the experiment on Escherichia coli is over 50 µg/mL; in the experiment on Pseudomonas fluorescens, over 50 µg/mL; in the experiment with Staphylococcus aureus it was 2 µg/mL (≈ 5.98 µM); in the experiment with Bacillus subtilis, 7.8 µg/mL (≈ 23.3 µM).

Regarding `O=C(Cc1ccc(OCCBr)cc1)c1c(O)cc(OCCBr)cc1OCCBr`, the minimum inhibitory concentration (MIC) with Escherichia coli is 36.5 µg/mL (≈ 62.8 µM); against Pseudomonas fluorescens, over 50 µg/mL; against Staphylococcus aureus it was over 50 µg/mL; against Bacillus subtilis, 30.5 µg/mL (≈ 52.5 µM). In addition, the MIC entry with Candida albicans, in the experiment with Trichophyton rubrum and with Aspergillus niger was “inactive” each time.

In the case of `NC[C@H]1O[C@H](O[C@H]2[C@H](O)[C@@H](O[C@H]3O[C@H](CO)[C@@H](O)[C@H](N)[C@H]3O)[C@H](N)C[C@@H]2N)[C@H](O)[C@@H](O)[C@@H]1O` [KANAMYCIN], the MIC was determined as 0.45 µg/mL (≈ 0.929 µM) in the experiment on Escherichia coli, 3.9 µg/mL (≈ 8.05 µM) with Pseudomonas fluorescens, 1 µg/mL (≈ 2.06 µM) in the experiment on Staphylococcus aureus and 1 µg/mL (≈ 2.06 µM) with Bacillus subtilis.

With `O=C(O)COc1ccc(CC(=O)c2c(O)cc(OCC(=O)O)cc2OCC(=O)O)cc1`, the MIC was 48.5 µg/mL (≈ 112 µM) in the experiment on Escherichia coli, over 50 µg/mL in the experiment on Pseudomonas fluorescens, over 50 µg/mL against Staphylococcus aureus and 45.5 µg/mL (≈ 105 µM) with Bacillus subtilis. In addition, the MIC entry in the experiment with Candida albicans, in the experiment on Trichophyton rubrum and in the experiment on Aspergillus niger was “inactive” each time.

As for `COc1ccc(CC(=O)c2c(O)cc(OC)cc2OC)cc1`, the minimum inhibitory concentration (MIC) in the experiment on Escherichia coli, against Pseudomonas fluorescens, in the experiment on Staphylococcus aureus and with Bacillus subtilis was over 50 µg/mL throughout. For the same compound, the MIC result with Candida albicans, in the experiment on Trichophyton rubrum and in the experiment with Aspergillus niger was “inactive” in each case.

For the compound `COc1ccc(CC(=O)c2c(OC)cc(OC)c(Cc3c(OC)cc(OC)c(C(=O)Cc4ccc(OC)cc4)c3O)c2O)cc1`, the minimum inhibitory concentration (MIC) against Escherichia coli is 38.5 µg/mL (≈ 62.4 µM); against Pseudomonas fluorescens, over 50 µg/mL; against Staphylococcus aureus it was over 50 µg/mL; in the experiment with Bacillus subtilis, 31.5 µg/mL (≈ 51.1 µM). Moreover, the MIC entry in the experiment with Candida albicans, in the experiment with Trichophyton rubrum and in the experiment on Aspergillus niger was “inactive” throughout.

As to `O=C(Cc1ccc(OCCCBr)cc1)c1c(OCCCBr)cc(OCCCBr)c(Cc2c(OCCCBr)cc(OCCCBr)c(C(=O)Cc3ccc(OCCCBr)cc3)c2O)c1O`, the MIC against Escherichia coli was 17.5 µg/mL (≈ 13.9 µM); in the experiment on Pseudomonas fluorescens, over 50 µg/mL; in the experiment on Staphylococcus aureus, over 50 µg/mL; against Bacillus subtilis, 6.25 µg/mL (≈ 4.97 µM). Moreover, the MIC result with Candida albicans, in the experiment on Trichophyton rubrum and in the experiment with Aspergillus niger was “inactive” in each case.

In the case of `O=c1c(-c2ccc(O)cc2)coc2cc(O)cc(O)c12` [GENISTEIN], the MIC in the experiment with Escherichia coli, against Pseudomonas fluorescens, against Staphylococcus aureus and against Bacillus subtilis was over 50 µg/mL throughout. Moreover, the MIC entry in the experiment on Candida albicans, in the experiment on Trichophyton rubrum and with Aspergillus niger was “inactive” in each case.

Regarding `O=C(O)COc1ccc(CC(=O)c2c(OCC(=O)O)cc(OCC(=O)O)c(Cc3c(OCC(=O)O)cc(OCC(=O)O)c(C(=O)Cc4ccc(OCC(=O)O)cc4)c3O)c2O)cc1`, the MIC was 25 µg/mL (≈ 28.4 µM) with Escherichia coli, over 50 µg/mL in the experiment on Pseudomonas fluorescens, over 50 µg/mL with Staphylococcus aureus and 12.5 µg/mL (≈ 14.2 µM) in the experiment with Bacillus subtilis. Besides, the MIC result in the experiment on Candida albicans, in the experiment with Trichophyton rubrum and with Aspergillus niger was “inactive” each time.

For the compound `CC(=O)N1CCN(c2ccc(OCC3COC(Cn4ccnc4)(c4ccc(Cl)cc4Cl)O3)cc2)CC1` (stereo not given) [KETOCONAZOLE], the MIC against Escherichia coli, against Pseudomonas fluorescens, with Staphylococcus aureus and with Bacillus subtilis was over 50 µg/mL throughout.

With `O=C(Cc1ccc(O)cc1)c1c(O)cc(O)cc1O`, the MIC in the experiment on Escherichia coli is 42.5 µg/mL (≈ 163 µM); with Pseudomonas fluorescens, over 50 µg/mL; against Staphylococcus aureus, over 50 µg/mL; against Bacillus subtilis it was 40.5 µg/mL (≈ 156 µM). Also, the MIC result in the experiment with Candida albicans, in the experiment on Trichophyton rubrum and in the experiment with Aspergillus niger was “inactive” each time.
